The values below come from ChEMBL document CHEMBL1129372, “Cyclopent[a]anthraquinones as DNA intercalating agents with covalent bond formation potential: synthesis and biological activity” (J Med Chem, 1996).

Test [1] deals with SK-BR-3. Briefly: Inhibition of cell growth was studied in human mammary adenocarcinoma (SKBR-3). The class given is functional, cell-based. A digest of the protocol: (§1)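 Monolayer solid-tumor cells were assayed by SRB protein staining using six to seven concentrations. IC50 is the concentration reducing cell density to 50% of control, derived by median-effect plot.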
Test [2] deals with 833K. Nature of the test: Inhibition of cell growth was studied in human teratocarcinoma (833K). The class given is functional, cell-based. A digest of the protocol: as §1
Test [3] deals with Mus musculus. Nature of the test: (§2) Anti cancer activity was tested on day10, in mice bearing Lewis lung adenocarcinoma by injecting 0.4 mg/kg dose of compound intraperitoneally and average weight change was reported. The class given is functional. The following applies: route intraperitoneal. Put shortly: (§3)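 BDF1 mice given Lewis lung carcinoma subcutaneously (footnote: 4 × 10⁶ cells; methods: 0.2 mL brei). Dosing was ip once daily for 5 days, starting day 3 after inoculation, with drug in DMSO. Controls received DMSO alone: four control mice and three mice per dose. Body weight change, mortality and tumor volume were recorded on days 7, 10 and 14. Tumor volume is given as T/C.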

Test [4] concerns DC3F/AD-II. Briefly: Inhibition of cell growth was studied in chinese hamster lung cells resistant to actinomycin D (DC-3F/AD-II). The class given is functional, cell-based. The conditions noted are these: Cricetulus griseus. A digest of the protocol: as §1
For test [5], the system named is Mus musculus. Briefly: Anti cancer activity was tested on day 14, in mice bearing Lewis lung adenocarcinoma by injecting 0.8 mg/kg dose of compound intraperitoneally and average weight change was reported. The class given is functional. The following applies: route intraperitoneal. Put shortly: as §3
For test [6], the system named is Mus musculus. Nature of the test: Anti cancer activity was tested on day 14, in mice bearing Lewis lung adenocarcinoma by injecting 0.4 mg/kg dose of compound intraperitoneally and a. average […] was reported. Format: functional. The following applies: route intraperitoneal. Put shortly: as §3
The subject of test [7] is HL-60. Briefly: Inhibition of cell growth was studied in human promyelocytic leukemic (HL-60) cells. Format: functional, cell-based. Put shortly: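 HL-60 cells were exposed for 72 h and read by XTT-tetrazolium microculture assay: PMS-XTT incubation for 6 h at 37 °C, absorbance at 450 and 630 nm. Six to seven concentrations were tested. IC50 was derived by median-effect plot.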

Test [8] concerns Mus musculus. Briefly: Anti cancer activity was tested on day10, in mice bearing Lewis lung adenocarcinoma by injecting 0.8 mg/kg dose of compound intraperitoneally and average tumor volume was calculated. The class given is functional. The conditions noted are these: route intraperitoneal. Put shortly:
as §3

Test [9] deals with Mus musculus. Nature of the test: Anti cancer activity was tested on day10, in mice bearing Lewis lung adenocarcinoma by injecting 0.8 mg/kg dose of compound intraperitoneally and average weight change was reported. The class given is functional. The following applies: route intraperitoneal. Put shortly:
as §3

The subject of test [10] is Mus musculus. Nature of the test: Anti cancer activity was tested on day10, in mice bearing Lewis lung adenocarcinoma by injecting 0.4 mg/kg dose of compound intraperitoneally and average tumor volume was calculated. The class given is functional. The conditions noted are these: route intraperitoneal. Put shortly: as §3
Test [11] concerns Mus musculus. Nature of the test: Anti cancer activity was tested on day 7, in mice bearing Lewis lung adenocarcinoma by injecting 0.4 mg/kg dose of compound intraperitoneally and average tumor volume was calculated. The conditions noted are these: route intraperitoneal. Format: functional. Put shortly:
as §3

Test [12] deals with DC3F. Nature of the test: Inhibition of cell growth was studied in chinese hamster lung cells (DC-3F). The class given is functional, cell-based. The following applies: Cricetulus griseus. A digest of the protocol:
as §1

For test [13], the system named is Mus musculus. Briefly: Anti cancer activity was tested on day 14, in mice bearing Lewis lung adenocarcinoma by injecting 0.8 mg/kg dose of compound intraperitoneally and average tumor volume was calculated. The following applies: route intraperitoneal. Format: functional. Put shortly: as §3
Test [14] relates to Mus musculus. Described as §2. The conditions noted are these: route intraperitoneal. Format: functional. Put shortly: (§4)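 Lewis lung carcinoma was implanted subcutaneously in BDF₁ mice at 4 × 10⁶ cells. Starting day 3, drug in DMSO was given ip once daily for 5 days; untreated controls received DMSO alone. Groups were four control mice and three mice per dose. Body weight change and average tumor volume (T/C) were recorded on days 7, 10 and 14 after treatment began.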
The source holds these as a separate data set.

Test [15] has as its system Mus musculus. Nature of the test: Anti cancer activity was tested on day 7, in mice bearing Lewis lung adenocarcinoma by injecting 2.0 mg/kg dose of compound intraperitoneally and average tumor volume was calculated. The class given is functional. The conditions noted are these: route intraperitoneal. Put shortly: as §4
Test [16] has as its system Mus musculus. Briefly: Anti cancer activity was tested on day 7, in mice bearing Lewis lung adenocarcinoma by injecting 2.0 mg/kg dose of compound intraperitoneally and average weight change was reported. The conditions noted are these: route intraperitoneal. The class given is functional. A digest of the protocol:
as §4

The subject of test [17] is Mus musculus. Nature of the test: Anti cancer activity was tested on day 14, in mice bearing Lewis lung adenocarcinoma by injecting 0.4 mg/kg dose of compound intraperitoneally and average […] was reported. Format: functional. The conditions noted are these: route intraperitoneal. Put shortly:
as §4

Values joined by “and” are separate entries in the source; they are usually repeats but may differ in a detail not shown here. Identical values can stand only once.

As to `CNC(=O)OCc1cc2c(c3c1C1NC1C3)C(=O)c1ccccc1C2=O` (configuration not stated), the IC50 in test [1] stood at 19.9 µM; in [2], 23.9 µM; in test [4] it was 3.6 µM; in [7], 6.03 µM; in test [12], 10.4 µM. The Average weight change in test [3] was -0.2 mg/kg; in test [5], 0.5 g; in test [6] it was 2 mg/kg; in test [9] it was -0.4 g. In addition, the Average tumor volume in test [6] is 0.529 T/C; in [8] it was 0.205 T/C; in [10], 0.303 T/C; in [13] it was 0.496 T/C. In addition, the “Tumor volume treated/control ratio (T/C)” value in test [11] is 1.011 T/C and 0.529 T/C.

For the compound `NC(=O)OCc1cc2c(c3c1CCC3)C(=O)c1ccccc1C2=O`, it took 123 µM to reach half-maximal inhibition in [7] (IC50).

Turning to `CNC(=O)OCc1cc2c(c3c1CCC3)C(=O)c1ccccc1C2=O`, the concentration for half-maximal inhibition (IC50) in test [7] worked out at 274 µM.

`CO[C@@]12[C@H](COC(N)=O)C3=C(C(=O)C(C)=C(N)C3=O)N1C[C@@H]1N[C@@H]12` [MITOMYCIN]: the Average weight change is -1.2 g in test [14]; -2.7 g in test [16]; 0.2 g in test [5]; 0.6 g in test [17]; -1.8 g in [9]. The Average tumor volume in test [15] was 0.169 T/C; in test [17], 0.515 T/C; in [8] it was 0.363 T/C; in test [10] it was 0.411 T/C; in test [13], 0.437 T/C. Further, the IC50 in test [1] turned out to be 0.993 µM; in [2], 0.328 µM; in test [4], 0.11 µM; in test [7], 0.05 µM; in [12] it was 0.082 µM. In test [11], the “Tumor volume treated/control ratio (T/C)” value was 0.49 T/C and 0.356 T/C.

The IC50 is the concentration needed to halve the response being measured.
